# Sampled rows, rich in hits. Any-hit rate of the full collection: about 2.4%.
# HNF4A DNA FP: change in binding of human HNF4 alpha to DNA. P41235. HNF4a-FITC DNA binding, fluorescence polarization, 1 h. activity change, % at 10 µM. hit rate 0.3% among 360,000. AID 1224865; in the data active = activity change above about 30%, passing the limit was not always enough
# Neddylation inh: blocks human cullin neddylation. inhibition, % at 25 µM. TR-FRET cullin neddylation, biochemical. hit rate 0.58% among 360,000. AID 651699. P61081+Q13564; in the data active = inhibition above about 36%
# PREPL inh: human PREPL enzyme inhibition; hit rate 0.68% among 320,000; recombinant PREPL, fluorescence polarization activity-based probe; AID 2751; inhibition, % at 5.96 µM; in the data active = inhibition above about 43%;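 also: 0% = enzyme with DMSO and 100% = wells lacking enzyme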
# CSN inh: CSN deneddylation inhibition; AID 651999; inhibition, % at 12.5 µM; hit rate 0.38% among 360,000; Q92905; Purified CSN, SCF-Nedd8-OG deneddylation, fluorescence polarization;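 active = pattern-corrected inhibition above about 35%, with an unprinted fluorescence ratio check between 0.5 and 1.5, limit read from the data, passing the limit was not always enough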;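 also: 0% = enzyme with substrate and 100% = substrate without enzyme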
# Target sequence (Q92905 whole entry, looked up, one chain of several): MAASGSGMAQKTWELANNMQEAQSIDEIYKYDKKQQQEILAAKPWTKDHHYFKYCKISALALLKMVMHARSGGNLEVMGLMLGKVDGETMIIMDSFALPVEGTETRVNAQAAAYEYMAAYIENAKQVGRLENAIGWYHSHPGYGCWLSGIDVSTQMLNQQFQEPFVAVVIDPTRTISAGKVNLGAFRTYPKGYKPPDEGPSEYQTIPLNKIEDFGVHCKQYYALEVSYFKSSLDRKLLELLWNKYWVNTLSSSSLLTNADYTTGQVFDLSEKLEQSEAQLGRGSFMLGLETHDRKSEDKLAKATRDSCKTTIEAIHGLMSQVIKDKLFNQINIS
#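 Assay system: purified human Csn5 enzyme expressed in HEK293T cells; Input: 0.24 nM Csn5 enzyme, final concentration; Reagent: 10 nM SCFSkp2-Nedd8OG; Compound dosing: 12.5 µM single point; Times: reaction 90 min, room temperature; Technique: fluorescence polarization readout.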
# Rpn11 inh: Rpn11 (human) deubiquitinase inhibition | O00487 | human 26S proteasome, Ub4-pepOG fluorescence polarization; 20S core pre-blocked with epoxomicin | inhibition, % at 20 µM | hit rate 0.59% among 360,000;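 active = inhibition at 20 µM, scaled to each plate's controls, above about 33%, limit read from the data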
# Tb MetRS inh: blocks T. brucei methionyl-tRNA synthetase activity; purified T. brucei MetRS, ATP depletion, Kinase-Glo luminescence; inhibition, % at 11.9 µM; hit rate 0.4% among 360,000; AID 624268;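 active = inhibition above a per-plate cutoff of the control wells' mean inhibition plus 3 SD, cut at about 5.5% in these data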;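 also: 0% = DMSO wells median and 100% = median of wells with control inhibitor compound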
#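 Material: parasite MetRS enzyme / Replication: singlicate, one well per compound / Signal: luminescence of leftover ATP / Schedule: 2 h aminoacylation at 25 °C after 15 min preincubation / Medium: HEPES-MgCl2-KCl buffer plus DTT, spermine, BSA, pyrophosphatase / Doses: 11.9 µM single point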
# TbMetRS confirm: Trypanosoma brucei MetRS inhibition confirmed. shares compounds with Tb MetRS inh. AID 624412. T. brucei MetRS enzyme, luminescence (ATP depletion). hit rate 93% among 1,400. inhibition, % at 11.9 µM; in the data active = inhibition above about 7%
# Jurkat tox: kills Jurkat cells in T. brucei MetRS counterscreen. shares compounds with Tb MetRS inh. Jurkat cells viability, ATP luminescence. inhibition, % at 8.3 µM. hit rate 12% among 1,400. AID 624413; in the data active = inhibition above about 15%;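 also: 0% = vehicle and 100% = reference inhibitor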
# TbMetRS FP orth: T. brucei MetRS inhibition, orthogonal assay; shares compounds with Tb MetRS inh; purified T. brucei MetRS, fluorescence polarization; AID 651607; hit rate 44% among 1,400; inhibition, % at 11.9 µM; in the data active = inhibition above about 17%;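 also: 0% = vehicle wells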
# Numbers without * were called inactive; x = not tested or not shown.
SMILES,HNF4A DNA FP,Neddylation inh,PREPL inh,CSN inh,Rpn11 inh,Tb MetRS inh,TbMetRS confirm,Jurkat tox,TbMetRS FP orth
CCN(Cc1ccccc1)c1ccc(/C=C(\C#N)c2ccccn2)cc1,25,16,6,11,33,-1,x,x,x
COCCn1c(SCC(=O)Nc2ccc3c(c2)OCCO3)nnc1C(C)C,3,-3,3,-1,-1,-1,x,x,x
CS(=O)(=O)N1CCN(c2ccccc2NC(=O)Nc2cccc(Cl)c2)CC1,0,6,6,-3,-9,8.4*,24*,-4,74*
Cc1cccc(C)c1NC(=O)C(C1CC1)n1c(=O)c(-c2cc3ccccc3[nH]2)nc2ccccc21 (stereo unspecified),3,x,x,4,x,-1,x,x,x
COc1ccc(NC(=O)CC2C(=O)N(c3ccccc3)C(=O)N2CCc2cccs2)cc1 (stereo unspecified),-1,9,28,2,5,32*,46*,-1,24*
CCc1c(-c2cccc(Cl)c2)ncn1Cc1cccc(-c2ccccc2)c1,4,-1,x,-1,x,-1,x,x,x
COc1ccccc1NC(=O)c1nnn(CC(=O)Nc2cccc(SC)c2)c1N,-3,7,12,4,0,6.0*,7.6*,-2,15
COC(=O)c1ccc2nc(-c3cccc(Cl)c3)c(Cc3ccccc3OC)n2c1,10,28,x,6,31,0,x,x,x
COc1ccc(CCC2=NCCN2C(CC(C)C)c2nc3ccccc3[nH]2)cc1 (stereo unspecified),-6,-1,x,-1,-2,12*,20*,7,5
[O-][n+]1cccc2cccc(O)c21,-3,8,x,-1,0,0,x,x,x
Cc1ccc(NC(=O)/C=N/OCC(=O)NCc2ccccc2Cl)cc1,2,0,1,0,5,16*,29*,-11,12
CN(C(=O)COC(=O)/C=C/c1ccc(C(F)(F)F)cc1)c1c(N)n(Cc2ccccc2)c(=O)[nH]c1=O,-1,-8,15,2,-4,0,x,x,x
O=c1[nH]c(Nc2ccccc2)cc2ccccc12,-1,-18,15,24,-14,8.1*,4,-1,5
CC(C)Cc1ccc(-c2cc3nc(NCC4CC4)ccn3n2)cc1,-1,x,x,3,9,0,x,x,x
O=C(NC1CCCCC1)c1cc(S(=O)(=O)N2CCN(c3ccccc3)CC2)ccc1Cl,2,-2,9,2,-1,0,x,x,x
CC(NC(=O)c1ccccc1SCC(=O)N1CCCC1)c1ccc(F)cc1 (stereo unspecified),3,7,0,-4,3,0,x,x,x
COc1cc(/C=N/N2CCN(Cc3ccc(C)cc3)CC2)cc(OC)c1O,3,-5,37,3,-3,0,x,x,x
CC1(C(=O)N2CCCCC2)CCN1C(=O)c1ccccc1CCc1ccccc1 (stereo unspecified),-1,9,x,-1,-9,0,x,x,x
O=C(C=NNc1ccccc1)c1ccccc1,2,-20,x,-3,-1,0,x,x,x
O=C(CCCOc1ccc(Cl)cc1Cl)N/N=C/c1ccco1,1,3,-17,2,-9,17*,52*,5,57*
CN(C)S(=O)(=O)c1cccc(NC(=O)Cc2ccc(Cl)cc2)c1,-4,3,11,-2,4,15*,27*,3,21*
Oc1sc(C=Nc2ccccc2)c2ccccc12,24,-75,39,28,x,1,x,x,x
Cc1cc(C)cc(Cn2c3ccc(NC(=S)NCc4ccccc4F)cc3c(=O)n2C)c1,-1,-13,x,1,-3,8.5*,33*,-7,16
O=C(CSc1nnc2c(n1)[nH]c1ccccc12)NCc1ccco1,-4,-35,16,0,-4,8.3*,14*,9,7
Cc1ccc(S(=O)(=O)Nc2ccnc3ccccc23)cc1,0,-4,1,0,3,7.0*,15*,8,8
